Compound activity (PubChem)
MrgX1 antag: antagonists of human MrgX1 receptor; MRGX1-HEK293 calcium flux, Fluo-4, BAM8-22 antagonism; stronger effect = lower value; B-score at 10 µM; 1.3% of 310,000 active;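 active = calcium-response B-score plate-corrected more than 3 library SD below zero, starting fluorescence within 5 deviations, no agonist response on first addition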;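 also: peak minus trough fluorescence over baseline after final BAM8-22 challenge near maximal dose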
Target sequence (Q96LB2 whole entry, looked up): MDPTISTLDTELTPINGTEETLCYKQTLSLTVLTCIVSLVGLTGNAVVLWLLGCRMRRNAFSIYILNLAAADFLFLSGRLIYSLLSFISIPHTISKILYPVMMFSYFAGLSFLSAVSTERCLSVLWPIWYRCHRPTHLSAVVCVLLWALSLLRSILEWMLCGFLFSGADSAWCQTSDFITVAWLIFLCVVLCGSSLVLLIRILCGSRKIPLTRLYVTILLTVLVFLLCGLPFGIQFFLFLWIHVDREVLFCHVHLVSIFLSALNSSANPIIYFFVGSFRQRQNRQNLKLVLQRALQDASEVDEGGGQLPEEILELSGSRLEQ
MrgX1 agonist: activates human MrgX1 receptor signaling; Q96LB2; MrgX1-HEK293 cells, Fluo-4 calcium fluorescence, agonist mode; stronger effect = higher value; B-score at 10 µM; 0.44% of 310,000 active;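 active = calcium response B-score plate-corrected fluorescence ratio at least 3 library SD, with starting fluorescence B-score inside 5 SD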
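Material – MrgX1-expressing HEK293 cells · Input – 15,000 cells seeded per well · Dosing – compound as first of three additions · Times – overnight seeding, then 1 h dark dye loading · Measured by – kinetic Fluo-4 NW fluorescence of intracellular calcium · Read-out – B-scored fluorescence response ratio · Benchmarks – positive and negative control wells on each plate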
MrgX1 allo act: human MrgX1 positive allosteric modulation, primary screen; Q96LB2; MrgX1-HEK293, Fluo-4 calcium flux, FDSS; stronger effect = higher value; B-score at 10 µM; 0.63% of 310,000 active; AID 588675;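 active = plate-corrected calcium response at least 3 library SD above typical, normal starting fluorescence, not activating the receptor alone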;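 also: compound read alongside a low EC10 to EC30 dose of BAM8-22 agonist; peak minus trough fluorescence over baseline measured at the second addition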
RGS4 block: human RGS4 inhibition; B-score at 10 µM; AID 463165; 0.45% of 310,000 active; P49798; HEK293 M3R/RGS4 inducible, Fluo-4 calcium flux; stronger effect = higher value; triggered by carbachol at its EC20;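 active = B-score, a plate-corrected calcium signal, over three deviations above library mean, with baseline fluorescence within five deviations of library mean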;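 also: RGS4 expression induced by doxycycline in cells with stable M3 receptor; B-score is computed from the integrated fluorescence ratio over baseline after carbachol; higher B-score means a larger calcium signal and so more RGS4 inhibition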
Target sequence (P49798 whole entry, looked up): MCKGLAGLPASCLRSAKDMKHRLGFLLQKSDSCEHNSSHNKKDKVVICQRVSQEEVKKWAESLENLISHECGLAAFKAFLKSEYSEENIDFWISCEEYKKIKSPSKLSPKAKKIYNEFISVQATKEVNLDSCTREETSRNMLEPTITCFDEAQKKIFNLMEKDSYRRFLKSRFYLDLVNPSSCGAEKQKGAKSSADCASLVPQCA
RGS4 pot: potentiators or activators of RGS4 | HEK293 M3R/inducible RGS4, carbachol calcium flux Fluo4; stronger effect = lower value | B-score at 10 µM | 0.92% of 310,000 active | AID 463111;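 active = B-score of the integrated calcium signal more than 4 SD below the library mean, with starting fluorescence not abnormally high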;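 also: negative B-score means reduced calcium response which marks RGS4 activation or potentiation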
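System: HEK293 FlpIn-TREx cells, stable M3R, doxycycline-inducible RGS4. Timing: overnight RGS4 induction, 30 min dye load 37 °C, 20 min compound RT. Also added: carbachol, ECmax concentration. Measured by: Fluo4 fluorescence kinetic imaging of calcium. Evaluation: integrated calcium ratio converted to B score.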
RGS4 block valid: validation of RGS4 inhibitors; shares compounds with RGS4 block; HEK293 M3R/RGS4, carbachol calcium Fluo-4 fluorescence; carbachol added at its EC20; 0 = buffer wells, 100 = carbachol control; calcium response, % at 10 µM; 65% of 1,700 active; AID 492999;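 active = duplicate-averaged calcium response above the buffer-only control mean plus 5 SD of those controls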;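 also: integrated fluorescence ratio F max minus min over baseline F0; higher response in RGS4-induced cells means RGS4 inhibition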
M3R Ca ctr: counter-screen for RGS4 inhibitors: effect in non-induced cells | shares compounds with RGS4 block | HEK293 M3R non-induced, carbachol calcium Fluo-4; submaximal (EC20) carbachol stimulus; buffer wells 0%, carbachol control wells 100% | activity (percent), % at 10 µM | 20% of 1,900 active; call rule not given here;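 also: RGS4 induction absent so cells express M3R without RGS4; higher means more calcium signal and flags a non-specific hit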
M3R basal Ca ctr: second RGS4 inhibitor counter-screen in uninduced cells lacking carbachol; shares compounds with RGS4 block; HEK293 M3R/RGS4 non-induced, Fluo-4 calcium, no carbachol; normalised: buffer wells 0%, carbachol wells 100%; calcium response (agonist-mode artifact), % at 10 µM; 22% of 1,900 active; AID 493001;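 active = duplicate-averaged calcium rise in uninduced cells above buffer wells' mean plus 5 SD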
An asterisk follows results filed as active; i = inactive; / = not tested or not shown. Shown are actives, neighbours in structure and some others; about 3.5% of the full set was active somewhere.

SMILES | MrgX1 antag | MrgX1 agonist | MrgX1 allo act | RGS4 block | RGS4 pot | RGS4 block valid | M3R Ca ctr | M3R basal Ca ctr
N#C/C(C(=O)NCc1ccccc1)=C1/N=C(NC(=O)c2ccco2)c2ccccc21 | i | i | i | i | i | / | / | /
N#Cc1ccccc1Cn1cc(/C=C/[N+](=O)[O-])c2ccccc21 | i | i | i | 36* | i | 186%* | i | 52%*
O=[N+]([O-])c1ccccc1-c1cc(-c2ccccc2O)n[nH]1 | i | i | i | i | i | i | i | i
Cc1csc(N/N=C/c2ccccc2F)n1 | i | i | i | i | i | / | / | /
CCOC(=O)/C(=C/c1ccc(OC(=O)c2ccccc2)cc1)C(C)=O | i | i | i | i | i | / | i | 8.5%*
CC(C)(C)c1nn(-c2ccccc2)c2nc(Cl)c(C=O)cc12 | i | i | i | 5* | i | 13%* | 30%* | i
COc1ccc(C(c2nnnn2C2CCCC2)N2CCN(C(=O)c3ccco3)CC2)cc1OC (centres undefined) | i | i | i | i | i | / | / | /
Cc1ccc(-c2nn(-c3ccccc3)c3[nH]c(=O)c(CNCc4ccccc4)cc23)cc1 | i | i | i | 7* | i | 19%* | i | 18%*
O=C(Nc1ccc2c(c1)OCCO2)c1cccnc1Oc1ccccc1 | i | i | i | 4.7* | i | 5.5%* | i | i
O=C(O)CCCN1C(=O)/C(=C/c2ccc(-c3nc4ccccc4s3)o2)SC1=S | i | i | i | 22* | -9.2* | 8.0%* | i | 389%*
CN(c1ccc(C(=O)N2CCN(Cc3ccccc3)CC2)cc1)S(=O)(=O)c1ccc(Cl)cc1 | i | i | i | i | i | / | / | /
Cc1ccc(/C=C(\NC(=O)c2ccc(C)cc2)c2nc(=S)[nH][nH]2)cc1 | i | i | i | 11* | i | 35%* | 44%* | i
Cc1nnc(SCC(=O)NC(=O)NC(C)C)s1 | i | i | i | i | i | / | / | /
CCOC(=O)C1CCN(Cc2nc3ccccc3c(=O)n2-c2ccc(OCC)cc2)CC1 | / | / | / | 6.1* | i | 6.5%* | i | i
O=C(CN1C(=O)S/C(=C\C=C\c2ccccc2)C1=O)N1CCCCC1 | i | i | i | i | i | / | i | i
Cc1cc(N(CCO)CCO)ccc1N=Nc1cc(F)ccc1F | i | i | i | 7.3* | i | 18%* | 41%* | i
CCOCCCNC(=O)CN1C(=O)COc2ccc(S(=O)(=O)N3CCOCC3)cc21 | i | i | i | 27* | i | 6.5%* | i | i
CN1CCN(S(=O)(=O)c2cccc(C(=O)Oc3ccc(Br)cc3F)c2)CC1 | i | i | i | i | i | / | / | /
O=C(NCc1ccccc1)C1=C[C@@H](C2CCCCC2)C[C@@H](OCCCCO)O1 | i | i | i | i | i | / | / | /
Cc1ccc(NCC(=O)N/N=C/c2cccc(Oc3ccccc3)c2)cc1 | i | i | i | 13* | i | 20%* | i | i
Cc1ccc(C)c(/C=C2\CCn3c2nc2cc(C(=O)O)ccc2c3=O)c1 | i | i | i | i | i | i | i | i
O=C(Oc1ccccc1)c1cccnc1Oc1ccccc1 | i | i | i | 5* | i | i | i | i
Cc1c(Cl)cccc1NC(=S)Nc1ccc2[nH]c(=O)[nH]c2c1 | i | i | i | i | i | / | / | /
Nc1cc(C(=O)OCC(=O)NNC(=O)c2ccccc2)ccc1Cl | i | i | i | i | i | / | / | /
CCc1nnc(NC(=O)c2cc(-c3ccncc3)nc3ccccc23)s1 | i | i | i | 4.9* | i | 18%* | i | i
SMILES | MrgX1 antag | MrgX1 agonist | MrgX1 allo act | RGS4 block | RGS4 pot | RGS4 block valid | M3R Ca ctr | M3R basal Ca ctr
COC(=O)c1c(C)cc(O)c(C=O)c1O | i | i | i | 5.2* | i | 26%* | i | i
O=C(NCc1cccc(Cl)c1)c1ccc2c(c1)OCO2 | i | i | i | i | i | / | / | /
Cc1ccc(/C=C/C(=O)N2CCN(c3ncccn3)CC2)o1 | i | i | i | 14* | i | 17%* | i | i
O=C(CCN1CCOCC1)c1ccc(Cl)cc1 | i | i | i | 12* | i | 17%* | 56%* | 25%*
Cc1ccc(NC(=S)N/N=C/c2c(C)[nH]c3ccccc23)cc1 | i | i | i | 4.9* | i | 6.5%* | i | 12%*
COc1cccc(/C=N/Nc2nc3ccccc3n3cnnc23)c1 | i | i | i | i | i | / | / | /
Cc1cc(C)nc(/N=C(\N)Nc2ccc(S(N)(=O)=O)cc2)n1 | i | i | i | i | i | / | / | /
CCCCCCc1ccc(-c2ncc(N)cn2)cc1 | i | i | i | 6.7* | i | 29%* | 61%* | i
COc1ccc(S(=O)(=O)Nc2ccc(S(=O)(=O)Nc3ccc(F)cc3)cc2)cc1C | i | i | i | 5* | i | 22%* | i | i
O=C(CSc1ccccc1)NCC1(N2CCOCC2)CCCCC1 | i | i | i | i | i | / | / | /
O=C1Cc2ccccc2C(=O)N1c1ccccc1 | i | i | i | 5.6* | i | 5.0%* | i | i
Cc1cc(C(=O)NC2CCCCCCC2)ccc1[N+](=O)[O-] | i | i | i | i | i | / | / | /
N=C1SC(c2ccccc2)C(=O)N1c1ncc(Cc2ccccc2)s1 (centres undefined) | i | i | i | i | i | / | / | /
COc1ccc(C(=O)/C=C/c2ccccc2)c(O)c1 | i | i | i | i | i | i | i | i
C=CCNC(=O)NC(=O)COC(=O)c1nc2nccc(C)n2n1 | i | i | i | 4.7* | i | i | i | i
CS(=O)(=O)N(CC(=O)NCCSCc1cccc(Cl)c1)c1ccc(F)cc1 | i | i | i | i | i | / | / | /
C=CCOc1ccc2c(c1)C(=NO)c1cc(OCC=C)ccc1-2 | i | i | i | 5.6* | i | 9.5%* | i | i
CCN(CC(=O)Nc1cccc(S(=O)(=O)N2CCOCC2)c1)Cc1ccccc1 | i | i | i | i | i | / | / | /
Oc1c(Br)cccc1/C=N/c1ncn[nH]1 | i | i | i | 4.7* | i | 7.5%* | i | i
